Shown are actives, neighbours in structure and some others; about 11% of the full set was active somewhere.
S1P3 ag = human S1P3 receptor agonists, primary screen, cell-based, primary and confirmation, NFAT-BLA reporter; S1P3 NFAT-BLA reporter cells, agonism, FRET ratio; relative to 1 µM S1P, basal subtracted; 0.1% of 60,000 active; AID 373, 2006; activation, % at 4.5 µM; Sphingosine 1-phosphate receptor 3 (Homo sapiens), Q99500;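 active = activation above the screen-wide mean plus 3 SD, cut at about 4.5% in these data, passing the limit was not always enough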
Target sequence (Q99500 whole entry, looked up): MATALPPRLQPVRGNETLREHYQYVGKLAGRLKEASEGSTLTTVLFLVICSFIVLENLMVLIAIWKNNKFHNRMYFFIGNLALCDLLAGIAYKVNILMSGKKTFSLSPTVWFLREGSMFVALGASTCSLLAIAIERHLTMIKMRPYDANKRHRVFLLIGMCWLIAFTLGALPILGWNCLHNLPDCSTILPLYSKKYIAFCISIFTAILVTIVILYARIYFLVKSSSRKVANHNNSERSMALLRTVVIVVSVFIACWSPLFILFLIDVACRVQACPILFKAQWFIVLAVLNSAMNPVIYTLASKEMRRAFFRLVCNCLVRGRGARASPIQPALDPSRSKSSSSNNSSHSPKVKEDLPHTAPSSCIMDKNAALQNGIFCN
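Benchmarks: high control 1 µM S1P / System: stable CHO line with human S1P3, Gα16, NFAT-BLA reporter / Dosing: single compound concentration, 4.5 µM final / Timing: 4 h compound at 37 °C, 2 h substrate at RT / Measured by: FRET β-lactamase substrate fluorescence, excitation 405 nm, 460/535 nm emission ratio, background-subtracted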
S1P1 ag pot = S1P1 agonists and agonism potentiators, primary screen, cell-based, primary and confirmation screens, CRE-bla reporter; S1P1 CRE-bla cells, forskolin, beta-lactamase FRET, potentiator mode; S1P1 agonist co-added at EC20, 2 nM; 100% = saturating reference agonist, 0% = basal; 0.57% of 56,000 active; AID 449, 2006; activation, % at 9.5 µM; Sphingosine 1-phosphate receptor 1 (Homo sapiens), P21453;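 active = activation above a cutoff set at the mean activation of all tested compounds plus 3 SD, cut at about 54% in these data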;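 note: forskolin at 4 µM as EC80 and the EC20 agonist is SEW2871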
D1 mod = D1 CRE-luciferase signal change, two-sided – cell-based, HEK293 D1, dopamine EC30, D1 allosteric modulator project, primary screen; D(1A) dopamine receptor (Homo sapiens), P21728; dopamine EC30 potentiation; actives deviate in either direction; 5.9% of 58,000 active; B-score at 10 µM;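 active = luminescence count or its row- and column-corrected plate score outside the 99.7% band of the plate's sample wells, on either side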
M1 antagonist = antagonists of rat M1 muscarinic receptor; Muscarinic acetylcholine receptor M1 (Rattus norvegicus), P08482; CHO-M1 cells, Fluo-4 calcium, ACh EC80 antagonist mode; hits give low values; B-score at 10 µM; 3.4% of 64,000 active; AID 628, 2007;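 active = calcium fluorescence response, raw or row-and-column corrected B-score, differing from the plate sample mean either way at a set confidence level, mostly lower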
M1 agonist = M1 muscarinic receptor agonists, primary screen, CHO-M1 cells, Fluo-4 calcium, agonist mode | Fluo-4 calcium fluorescence; hits give high values | Muscarinic acetylcholine receptor M1 | B-score at 10 µM | 3% of 64,000 active;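 active = fluorescence rise, raw or as B-score row- and column-corrected plate score, outside the 99.7% band of its plate's samples, either direction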
M1 agonist conf = rat M1 muscarinic receptor agonists, confirmation, CHO-M1 cells, Fluo-4 calcium, duplicate retest | shares compounds with M1 agonist | Fluo-4 calcium fluorescence, agonist mode; actives lie on both sides | fluorescence change (max-min) at 10 µM | 19% of 1,700 active;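 active = fluorescence change differs from the solvent-only DMSO control mean at a set confidence level in both duplicate runs; inconclusive = differs from solvent-only control mean in just one of two runs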;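 note: an EC20 dose of acetylcholine follows compound addition during the same imaging run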
M4 ag counter = agonist activity at rat M4 receptor, confirmation, counter-screen for M1 allosteric modulator project, cell-based, agonist mode; shares compounds with M1 agonist; CHO M4/Gqi5 cells, Fluo-4 calcium fluorescence; actives lie on both sides; fluorescence change (max-min) at 10 µM; 9% of 1,700 active; AID 1741, 2009;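 active = fluorescence change differing from the plate's solvent-only control wells at 99.7% confidence in both duplicates, whether higher or lower; inconclusive = differs from solvent controls in only one of two duplicates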
A number is an active result; i = inactive; ? = inconclusive; nt = not tested or not shown.

SMILES | S1P3 ag | S1P1 ag pot | D1 mod | M1 antagonist | M1 agonist | M1 agonist conf | M4 ag counter
CCCCCCNC(=O)C(C#N)c1nc2ccccc2nc1N1CCOCC1 (stereo not given) | i | i | i | i | 156 | 179 | 1619
O=C(O)c1ccccc1-c1ccc(/C=c2\sc3nc4cc(Br)cnc4n3c2=O)o1 | nt | nt | i | i | 53 | 136 | ?
O=C(CN1CCOCC1)Nc1scc(-c2ccccc2)c1C(=O)N1CCOCC1 | i | i | i | i | 3.35 | ? | i
CCOC(=O)C1CCCN(CCC(=O)Nc2ccc(F)c(F)c2)C1 (stereo not given) | i | i | i | i | 5.8 | i | i
O=C(OCC(=O)N1CCN(C(=O)c2ccco2)CC1)c1cn(-c2ccccc2)nc1-c1ccccc1 | i | i | i | i | 4.5 | ? | i
Cc1ccc(Cl)cc1N1CCN(C(=O)c2cc3c(=O)n(C)c4ccccc4c3n2C)CC1 | i | i | -4.05 | i | 7.39 | i | i
Cc1sc2ncnc(OCC(=O)N3CCN(S(=O)(=O)c4ccc(Cl)cc4)CC3)c2c1C | i | i | i | i | i | nt | nt
Cc1nc2ncnn2c(N2CCN(c3cccc(C(F)(F)F)c3)CC2)c1C | i | i | i | i | i | nt | nt
CS(=O)(=O)N1CCC(C(=O)Nc2ccc(Oc3ccccc3)cc2)CC1 | i | i | i | i | 3.2 | ? | i
COCCNC(=O)CSc1nc2ccccc2c(=O)n1CCCC(=O)NCc1ccccc1 | nt | nt | i | i | i | nt | nt
Cc1ccccc1Nc1cc2ccccc2c(=O)[nH]1 | i | i | i | i | 16.9 | 64 | i
CS(=O)(=O)N(CC(=O)NCc1ccccn1)Cc1ccc(Cl)cc1 | i | i | i | i | i | nt | nt
Cc1ccc(-c2nnc3c4ccccc4c(C)nn23)cc1NC(=O)CN1CCOCC1 | i | i | i | nt | nt | nt | nt
CC1Cc2ccccc2N1C(=O)c1cc2c(=O)n3ccccc3nc2n1C (stereo not given) | i | i | i | i | 8.4 | i | i
CCN=C1SC(CC(=O)Nc2ccc(C(F)(F)F)cc2)C(=O)N1CC (stereo not given) | i | i | nt | -2.9 | 12 | ? | i
O=P(O)(CN1CCCCC1)C1CCCCC1O (stereo not given) | i | i | i | i | i | nt | nt
O=C1CCN2C=Nc3cccc4ccc1c2c34 | i | i | nt | -11 | 493 | 3266 | 2765
C=CCOC(=O)C1=C(C)OC(N)=C(C#N)C1c1c(C)nn(-c2ccccc2)c1Cl (stereo not given) | i | i | i | i | 5.3 | ? | i
Cc1cc(NC(=O)CSc2nnc(-c3ccoc3C)o2)no1 | i | i | i | i | -3.67 | ? | i
CC(C)COC(=O)N1CC(O)CC1C(=O)O (stereo not given) | i | i | i | i | i | nt | nt
O=C1OCc2cc(NC(=O)C3COc4ccccc4O3)ccc21 (stereo not given) | i | i | i | i | i | nt | nt
COc1ccc(N2CCN(CCNC(=O)C3CCN(S(=O)(=O)c4cccs4)CC3)CC2)cc1 | i | i | i | i | i | nt | nt
Cc1ccsc1-c1nc(CSCC(=O)N2CCN(c3ccccc3)CC2)c(C)o1 | i | i | i | -2.5 | 5 | -39 | ?
COc1cccc(NC(=O)N2CCN(c3cccc(C)c3C)CC2)c1 | i | i | i | i | i | nt | nt
CCOc1ccc(CC(=O)Nc2c(C(N)=O)oc3ccc(Br)cc23)cc1OCC | i | i | nt | i | 3.1 | i | i
COc1ccc(OC)c(C(C)NC(=O)c2ccco2)c1 (stereo not given) | i | nt | i | i | i | nt | nt
O=C(C1CCCO1)N1CCC(O)(c2ccccc2)CC1 (stereo not given) | i | i | i | i | i | nt | nt
N#Cc1c(N)nc(SC2CCCCC2=O)c(C#N)c1-c1ccco1 (stereo not given) | nt | nt | nt | i | i | nt | nt
Cc1ccc(-c2cc(C(=O)N3CCN(c4ncccn4)CC3)c3ccccc3n2)cc1 | i | i | i | i | 8.8 | i | -111
Cc1nc(NCCc2cnc[nH]2)c2oc3ccccc3c2n1 | nt | nt | i | i | i | nt | nt

Source: PubChem BioAssay (several laboratories)
